From the M2OR odorant receptor database
Substitutions are numbered along the chain they refer to.

Experiments:
Details in all cases: stereoisomer not certain
O10H2 = test system: T1, O10H2
T1 sequence (whole entry): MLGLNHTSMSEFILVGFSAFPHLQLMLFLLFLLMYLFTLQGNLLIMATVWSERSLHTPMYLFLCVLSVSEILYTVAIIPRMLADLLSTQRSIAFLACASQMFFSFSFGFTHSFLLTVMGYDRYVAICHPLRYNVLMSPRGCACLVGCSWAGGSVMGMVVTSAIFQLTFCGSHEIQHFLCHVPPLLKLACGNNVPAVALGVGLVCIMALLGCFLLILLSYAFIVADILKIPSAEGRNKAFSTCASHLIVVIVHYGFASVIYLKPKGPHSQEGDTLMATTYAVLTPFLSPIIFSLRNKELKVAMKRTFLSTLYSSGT
In short: (§1)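 Whether a receptor–molecule pair is responsive (active) rests on the original authors' judgment that its measured signal was statistically different from baseline. Pairs without that judgment are non-responsive (inactive). Sources used varied assay methods, commonly transient luciferase assays in mammalian cell lines.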

O10H3 R54H = test system: T2, O10H3 R54H
T2 sequence (whole entry): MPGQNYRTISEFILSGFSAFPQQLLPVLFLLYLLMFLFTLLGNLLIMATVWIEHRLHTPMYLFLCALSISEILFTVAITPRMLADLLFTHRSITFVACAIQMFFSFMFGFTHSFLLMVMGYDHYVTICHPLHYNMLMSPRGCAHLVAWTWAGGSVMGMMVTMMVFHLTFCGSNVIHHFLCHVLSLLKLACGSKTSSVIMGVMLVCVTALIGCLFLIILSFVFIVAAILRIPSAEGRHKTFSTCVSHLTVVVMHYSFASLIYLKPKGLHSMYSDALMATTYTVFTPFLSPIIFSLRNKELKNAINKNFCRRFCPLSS
In short: as §1

O10H4 I50V = test system: T3, O10H4 I50V
T3 sequence (whole entry): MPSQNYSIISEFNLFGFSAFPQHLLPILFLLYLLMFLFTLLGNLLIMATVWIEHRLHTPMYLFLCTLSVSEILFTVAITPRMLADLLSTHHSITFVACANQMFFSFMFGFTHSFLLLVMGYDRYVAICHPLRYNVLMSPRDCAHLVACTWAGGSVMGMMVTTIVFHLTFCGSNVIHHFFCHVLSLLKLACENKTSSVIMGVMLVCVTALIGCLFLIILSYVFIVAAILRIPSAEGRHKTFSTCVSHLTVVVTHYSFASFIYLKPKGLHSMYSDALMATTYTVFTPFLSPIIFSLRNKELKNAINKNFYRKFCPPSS
In short: as §1

O10H5 S268Y = test system: T4, O10H5 S268Y
T4 sequence (whole entry): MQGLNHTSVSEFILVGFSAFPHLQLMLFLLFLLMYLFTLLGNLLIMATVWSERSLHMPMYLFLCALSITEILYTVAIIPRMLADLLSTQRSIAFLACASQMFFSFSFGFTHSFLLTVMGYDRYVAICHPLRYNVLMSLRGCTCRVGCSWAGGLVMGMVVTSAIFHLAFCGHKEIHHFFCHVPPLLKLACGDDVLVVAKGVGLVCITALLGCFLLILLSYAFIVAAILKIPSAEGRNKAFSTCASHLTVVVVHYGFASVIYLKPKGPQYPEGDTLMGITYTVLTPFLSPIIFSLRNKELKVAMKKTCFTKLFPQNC
In short: as §1

O10J1 M62I I103M = test system: T5, O10J1 M62I I103M
T5 sequence (whole entry): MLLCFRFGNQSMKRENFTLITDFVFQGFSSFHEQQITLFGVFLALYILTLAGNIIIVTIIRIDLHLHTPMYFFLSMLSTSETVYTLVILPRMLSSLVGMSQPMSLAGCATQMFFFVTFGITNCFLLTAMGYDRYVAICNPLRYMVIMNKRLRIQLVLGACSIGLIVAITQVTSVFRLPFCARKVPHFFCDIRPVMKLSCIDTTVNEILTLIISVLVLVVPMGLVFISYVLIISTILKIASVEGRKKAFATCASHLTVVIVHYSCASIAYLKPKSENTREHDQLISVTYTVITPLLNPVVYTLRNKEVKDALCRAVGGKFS
In short: as §1

O10J1 M62I = test system: T6, O10J1 M62I
T6 sequence (whole entry): T5 sequence (whole entry) with M103I
In short: as §1

O10J3 Q235R E319G = test system: T7, O10J3 Q235R E319G
T7 sequence (whole entry): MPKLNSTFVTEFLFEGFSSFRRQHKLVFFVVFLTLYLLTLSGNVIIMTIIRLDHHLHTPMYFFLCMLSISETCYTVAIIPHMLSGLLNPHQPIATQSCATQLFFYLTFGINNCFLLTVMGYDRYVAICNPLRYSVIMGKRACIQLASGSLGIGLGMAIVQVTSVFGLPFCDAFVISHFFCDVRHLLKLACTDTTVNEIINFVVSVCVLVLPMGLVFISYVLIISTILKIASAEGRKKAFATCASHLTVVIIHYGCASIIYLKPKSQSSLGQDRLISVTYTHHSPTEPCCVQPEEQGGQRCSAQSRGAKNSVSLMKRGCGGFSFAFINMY
In short: as §1

O10P1 R195K = test system: T8, O10P1 R195K
T8 sequence (whole entry): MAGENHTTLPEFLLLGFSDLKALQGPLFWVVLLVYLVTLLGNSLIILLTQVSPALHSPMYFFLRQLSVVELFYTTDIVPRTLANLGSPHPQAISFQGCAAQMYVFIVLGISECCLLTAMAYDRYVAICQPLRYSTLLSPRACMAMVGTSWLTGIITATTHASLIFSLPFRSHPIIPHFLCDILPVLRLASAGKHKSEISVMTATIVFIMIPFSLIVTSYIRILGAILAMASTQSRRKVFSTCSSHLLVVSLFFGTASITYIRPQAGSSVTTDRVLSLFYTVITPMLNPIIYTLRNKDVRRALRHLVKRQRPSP
In short: as §1

O10Q1 E12D = test system: T9, O10Q1 E12D
T9 sequence (whole entry): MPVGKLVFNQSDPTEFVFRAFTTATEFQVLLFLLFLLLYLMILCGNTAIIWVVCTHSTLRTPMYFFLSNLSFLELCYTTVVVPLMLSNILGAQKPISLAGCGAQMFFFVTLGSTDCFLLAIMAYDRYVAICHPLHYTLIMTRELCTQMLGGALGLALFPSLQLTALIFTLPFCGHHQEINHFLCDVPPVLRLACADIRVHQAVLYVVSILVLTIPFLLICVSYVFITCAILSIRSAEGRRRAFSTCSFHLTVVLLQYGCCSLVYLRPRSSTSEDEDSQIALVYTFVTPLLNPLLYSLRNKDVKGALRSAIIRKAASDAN
In short: as §1

O10Q1 Q10R E12D = test system: T10, O10Q1 Q10R E12D
T10 sequence (whole entry): T9 sequence (whole entry) with Q10R
In short: as §1

O10R2 I170L = test system: T11, O10R2 I170L
T11 sequence (whole entry): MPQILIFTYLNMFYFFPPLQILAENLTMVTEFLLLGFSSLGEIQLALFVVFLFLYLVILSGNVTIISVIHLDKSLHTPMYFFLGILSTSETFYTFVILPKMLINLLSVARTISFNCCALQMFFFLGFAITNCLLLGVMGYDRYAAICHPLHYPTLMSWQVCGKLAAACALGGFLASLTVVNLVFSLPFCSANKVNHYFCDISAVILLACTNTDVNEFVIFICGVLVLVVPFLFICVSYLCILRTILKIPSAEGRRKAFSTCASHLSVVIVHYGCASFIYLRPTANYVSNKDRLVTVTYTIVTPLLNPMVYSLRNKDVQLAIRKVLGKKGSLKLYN
In short: as §1

O10T2 I137M = test system: T12, O10T2 I137M
T12 sequence (whole entry): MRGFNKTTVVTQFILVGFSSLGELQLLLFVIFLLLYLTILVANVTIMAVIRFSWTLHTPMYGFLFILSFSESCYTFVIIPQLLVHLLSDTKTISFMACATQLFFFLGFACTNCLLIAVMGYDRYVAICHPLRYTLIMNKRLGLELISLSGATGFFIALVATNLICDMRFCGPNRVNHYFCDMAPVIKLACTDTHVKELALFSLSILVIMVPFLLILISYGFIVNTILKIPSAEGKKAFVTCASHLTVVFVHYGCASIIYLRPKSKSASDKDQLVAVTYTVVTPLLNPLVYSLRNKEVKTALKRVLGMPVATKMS
In short: as §1

O10V1 Q123R = test system: T13, O10V1 Q123R
T13 sequence (whole entry): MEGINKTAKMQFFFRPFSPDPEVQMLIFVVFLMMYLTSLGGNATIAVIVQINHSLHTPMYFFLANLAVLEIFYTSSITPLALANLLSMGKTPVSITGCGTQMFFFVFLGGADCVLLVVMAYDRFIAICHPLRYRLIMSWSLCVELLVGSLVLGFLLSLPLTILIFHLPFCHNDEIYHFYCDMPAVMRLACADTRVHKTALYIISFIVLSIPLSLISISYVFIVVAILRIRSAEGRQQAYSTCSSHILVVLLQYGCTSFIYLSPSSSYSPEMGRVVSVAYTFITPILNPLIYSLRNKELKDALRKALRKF
In short: as §1

O10X1 N4T R181S = test system: T14, O10X1 N4T R181S
T14 sequence (whole entry): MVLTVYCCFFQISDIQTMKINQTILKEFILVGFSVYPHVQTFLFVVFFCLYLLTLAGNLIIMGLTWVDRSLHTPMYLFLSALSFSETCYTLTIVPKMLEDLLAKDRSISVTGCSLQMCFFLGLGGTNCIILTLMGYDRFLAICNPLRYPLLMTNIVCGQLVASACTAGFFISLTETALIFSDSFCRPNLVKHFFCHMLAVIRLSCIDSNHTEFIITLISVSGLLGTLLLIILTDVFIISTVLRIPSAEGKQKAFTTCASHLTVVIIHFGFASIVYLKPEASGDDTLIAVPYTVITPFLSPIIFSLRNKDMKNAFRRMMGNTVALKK
In short: as §1

O11G2 F3I I99N V116I = test system: T15, O11G2 F3I I99N V116I
T15 sequence (whole entry): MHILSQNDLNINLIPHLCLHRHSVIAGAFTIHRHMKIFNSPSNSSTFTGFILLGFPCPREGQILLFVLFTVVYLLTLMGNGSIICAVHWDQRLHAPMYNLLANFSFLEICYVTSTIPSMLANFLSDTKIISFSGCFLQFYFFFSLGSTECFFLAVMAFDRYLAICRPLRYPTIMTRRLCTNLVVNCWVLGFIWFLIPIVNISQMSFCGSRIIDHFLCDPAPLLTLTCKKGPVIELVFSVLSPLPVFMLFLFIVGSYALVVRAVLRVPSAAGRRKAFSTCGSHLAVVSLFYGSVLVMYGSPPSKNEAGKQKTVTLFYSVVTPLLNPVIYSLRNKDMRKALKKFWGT
In short: as §1

O11H1 M240V = test system: T16, O11H1 M240V
T16 sequence (whole entry): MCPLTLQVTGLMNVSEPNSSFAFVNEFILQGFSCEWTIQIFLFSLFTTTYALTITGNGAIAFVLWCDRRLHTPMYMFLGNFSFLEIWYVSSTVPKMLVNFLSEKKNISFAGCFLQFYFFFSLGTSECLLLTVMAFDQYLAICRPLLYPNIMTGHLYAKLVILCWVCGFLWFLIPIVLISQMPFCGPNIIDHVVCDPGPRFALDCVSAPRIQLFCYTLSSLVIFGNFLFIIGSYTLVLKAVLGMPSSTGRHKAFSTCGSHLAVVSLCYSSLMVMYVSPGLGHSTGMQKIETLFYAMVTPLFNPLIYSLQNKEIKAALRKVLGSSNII
In short: as §1

O11H6 I107T = test system: T17, O11H6 I107T
T17 sequence (whole entry): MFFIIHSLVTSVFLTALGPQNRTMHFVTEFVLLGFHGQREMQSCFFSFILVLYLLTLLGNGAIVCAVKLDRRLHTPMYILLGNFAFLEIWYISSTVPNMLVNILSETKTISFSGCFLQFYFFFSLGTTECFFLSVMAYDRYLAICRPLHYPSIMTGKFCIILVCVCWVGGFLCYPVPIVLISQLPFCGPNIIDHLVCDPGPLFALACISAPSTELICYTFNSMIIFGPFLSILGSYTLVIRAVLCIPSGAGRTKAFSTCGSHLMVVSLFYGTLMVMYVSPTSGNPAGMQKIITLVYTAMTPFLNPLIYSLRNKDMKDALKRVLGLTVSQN
In short: as §1

O11HC C156Y V240M = test system: T18, O11HC C156Y V240M
T18 sequence (whole entry): T16 sequence (whole entry) with S33T, R68W, V240M
In short: as §1

O12D2 S104F = test system: T19, O12D2 S104F
T19 sequence (whole entry): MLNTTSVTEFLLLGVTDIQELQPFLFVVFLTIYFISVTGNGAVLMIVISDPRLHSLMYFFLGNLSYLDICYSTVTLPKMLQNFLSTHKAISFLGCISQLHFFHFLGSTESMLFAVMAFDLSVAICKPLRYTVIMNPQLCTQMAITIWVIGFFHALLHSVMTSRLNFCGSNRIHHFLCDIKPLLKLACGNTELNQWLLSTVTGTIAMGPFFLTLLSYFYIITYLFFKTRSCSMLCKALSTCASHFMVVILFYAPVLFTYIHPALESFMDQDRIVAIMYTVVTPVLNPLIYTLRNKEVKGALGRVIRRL
In short: as §1

O13C2 H6Q = test system: T20, O13C2 H6Q
T20 sequence (whole entry): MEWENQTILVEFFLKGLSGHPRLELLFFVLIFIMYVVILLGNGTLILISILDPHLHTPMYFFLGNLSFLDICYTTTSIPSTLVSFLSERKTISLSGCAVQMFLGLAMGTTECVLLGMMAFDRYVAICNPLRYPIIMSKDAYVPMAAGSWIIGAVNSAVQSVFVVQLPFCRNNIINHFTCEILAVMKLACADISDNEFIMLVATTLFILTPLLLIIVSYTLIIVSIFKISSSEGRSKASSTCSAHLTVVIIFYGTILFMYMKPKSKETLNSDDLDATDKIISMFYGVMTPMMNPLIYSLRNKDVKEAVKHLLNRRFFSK
In short: as §1

Measured: odorant receptor agonist call;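 note: active if original authors judged signal statistically different from baseline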

CCC1OC(C)=C(O)C1=O (stereo not given)
inactive: all assays above

Cc1cnc(C)c(C)n1
inactive: all assays above

CC1=C(O)C(=O)C(C)O1 (stereo not given)
inactive: all assays above

CC1=C(O)C(=O)OC1C (stereo not given)
inactive: all assays above

CCCCCCC=CCCC=O
inactive: all assays above

CCC1OC(=O)C(O)=C1C (stereo not given)
inactive: all assays above

CCCC(S)CCOC(C)=O (stereo not given)
inactive: all assays above

CC1=NC(C)C(C)S1 (stereo not given)
inactive: all assays above
